Measured values gathered from unrelated publications.
Target: Proto-oncogene tyrosine-protein kinase ROS (ROS1, Homo sapiens, UniProt P08922)

O=c1[nH]c2ccccc2n1C1CCN(Cc2ccc(-c3[nH]c4cc5ncnc5cc4nc3-c3ccccc3)cc2)CC1  remaining signal (cell-free assay; 0.5 µM): 101%
N#CC1(c2ccccn2)CCN(Cc2cc(C(=O)O)c(=O)n3ccccc23)CC1  remaining binding (cell-free assay; competition with immobilised ligand; 1 µM): 90%
Nc1ncc(-c2nc(N3CCOCC3)nc(N3CCOCC3)n2)c(C(F)F)n1  remaining binding (binding; competition with immobilised ligand; 10 µM): 54%
Cn1cncc1[C@](O)(COc1ccc(C#N)cc1-c1ccc(OC(F)(F)F)cc1)c1ccc(C#N)cc1  remaining binding (cell-free assay; competition with immobilised ligand; 1 µM): 89%
COc1ncccc1-c1cnn2ccc(N3CCN(C(=O)OC(C)C)CC3)nc12  remaining binding (binding; competition with immobilised ligand; 1 µM): 100%
C#Cc1n[nH]c2c(-c3cn([C@@H](C)c4ccccn4)c(=O)[nH]c3=O)cc(F)cc12  inhibition (enzyme activity; inhibitor; 0.1 µM): 5.1%
Cc1nn(C)cc1-c1nc2c(N3CCN(Cc4ccc(Cl)cc4)CC3)c(Cl)cnc2[nH]1  remaining binding (binding; competition with immobilised ligand; 1 µM): 100%
Cn1cc(-c2cc(F)cc(N3CCn4c(cc5c4CCCC5)C3=O)c2CO)cc(Nc2ccc(N3CCN(C4COC4)CC3)cn2)c1=O  inhibition (enzyme activity; inhibitor; 0.1 µM): 10%
